MDM2 E3 inh = blocks human Mdm2 ubiquitin ligase activity. hit rate 0.11% among 210,000. signal enhancement, % at 5 µM. cell-based MDM2 ubiquitination luciferase reporter, 2 h; 0 = plate control, 100 = twice control, blank-subtracted. Q00987;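 active = signal enhancement of 30% or more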;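 note: luminescence tracks abundance of the self-degrading MDM2-luciferase fusion protein; higher signal means inhibition of MDM2 E3 ligase activity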
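Assay system: stable mammalian line carrying autodegrading MDM2–luciferase fusion reporter; Input: 2000 cells in each well; Compound dosing: single-point 5 µM; Schedule: 2 h compound exposure at 37 °C; Signal: SteadyLite luciferase luminescence after 15 min room-temperature reagent incubation; Evaluation: % luminescence enhancement versus blank-corrected plate control mean; Benchmarks: plate controls and plate blanks.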
B2AR ag = activates human beta-2 adrenergic receptor causing internalization. response, % (concentration not given with the values). P07550. AID 504454. hit rate 0.43% among 340,000. Am2.2-beta2AR cells, FAP receptor internalization, flow cytometry;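 active = response above a set limit, near 3 SD of response in nonfluorescent compounds, cut at about 42% in these data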
CHOP UPR activ = apoptotic UPR (CHOP) activation | CHO-CHOP luciferase reporter, luminescence; percent of tunicamycin response over DMSO baseline | activation, % at 10 µM | hit rate 0.34% among 330,000 | AID 449763;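 active = at 10 µM dose, activation of 40% or more, normalized to positive control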;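 note: 100% = tunicamycin at 10 µg/mL and 0% = DMSO alone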
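measured by = luciferase luminescence | assay system = CHO-CHOP cells, stable luciferase reporter of PERK-eIF2a-CHOP signalling | amount = 500 reporter cells seeded per well | timing = 6 h compound exposure at 37 °C after overnight seeding | controls = positive tunicamycin 10 µg/mL, negative DMSO alone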
Mdm2 MdmX PPI = disrupts the human Mdm2-MdmX interaction. SaOS-2 split-luciferase Mdm2/MdmX complementation, luminescence. inhibition, % at 8 µM. hit rate 3% among 330,000. AID 485346;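 active = inhibition of at least 50% at 8 µM in the primary screen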
UPR XBP1 act = adaptive UPR (XBP1) activation. activation, % at 20 µM. CHO-XBP1 luciferase reporter, IRE1-XBP1 UPR activation, luminescence; percent of tunicamycin response, DMSO as zero. hit rate 0.33% among 330,000;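 active = versus positive control, 20 µM dose yields 30% or more activation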;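 note: 100% = tunicamycin at 10 µg/mL and 0% = DMSO only wells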
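Material: CHO-XBP1 cells stably carrying IRE1-XBP1-driven luciferase reporter / Amount: 1000 cells per well / Compound: 20 µM, 1% DMSO / Times: 6 h treatment, 37 °C / Detection: luciferase luminescence / Measure: % activation of reporter signal versus tunicamycin and DMSO controls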
Dynein transport = dynein cargo transport inhibition; z-score, hits read low; 3617.4 mouse cells, GR-EGFP nuclear translocation imaging; test concentration mostly 20 µM; stimulated with dexamethasone, 1 µM; stronger effect = lower value; hit rate 0.47% among 220,000;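 active = plate z-score of nuclear minus cytoplasmic receptor signal below a set negative limit, without overly bright fluorescence or cell loss, cut at about -3.5 in these data, passing the limit was not always enough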;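 note: z-score of nuclear minus cytoplasmic ring GR-EGFP intensity difference per well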
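Buffer or medium: Induction medium lacking tetracycline, stripped serum | Also added: Dexamethasone agonist, 1.0 µM final, for 30 min | Timing: 48 h induction, 1 h compound, 30 min dex at 37 °C | Detection: Formaldehyde fixation, Hoechst nuclear stain, 10x automated fluorescence imaging | Measure: Nuclear versus cytoplasmic GR-EGFP signal, averaged per well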
UPR XBP1 confirm = confirmation of adaptive unfolded protein response (XBP1) activators; AID 485299; CHO-XBP1 IRE1-XBP1 luciferase reporter, luminescence; hit rate 63% among 1,000; shares compounds with UPR XBP1 act; activation, % at 20 µM;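 active = reporter signal at least 30% of the positive control's activation in two or more of four replicate wells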;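 note: plate controls were DMSO negative control for no effect and tunicamycin 10 µg/mL positive control for full effect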
Starred values were filed as active, the others as inactive; x = not tested or not shown. Hits are enriched below; roughly 3.7% of the tested compounds scored in any of these assays.

SMILES | MDM2 E3 inh | B2AR ag | CHOP UPR activ | Mdm2 MdmX PPI | UPR XBP1 act | Dynein transport | UPR XBP1 confirm
Cc1ccc(C)c(S(=O)(=O)NCC(=O)Nc2sc3c(c2C(N)=O)CCC(C)C3)c1 (stereo unspecified) | -19.7 | 3.7 | 9.0 | 20.4 | 31.7* | -0.885 | 24.4
COc1cc(/C=C/C(=O)c2ccccc2O)cc(OC)c1OC | 1.8 | 12.7 | 35.5 | 20.9 | 31.1* | -3.16 | 26.2
CCOc1ccc(-c2nnn(CC(=O)Nc3cccc(OC)c3)n2)cc1OCC | -9.4 | 3.0 | -1.1 | 13.6 | -1.7 | 2.85 | x
CC1CCCN(c2ccc(C(=O)NCc3cccs3)cn2)C1 (stereo unspecified) | -18.5 | -4.3 | 4.7 | -32.9 | 37.6* | 0.954 | 31.9*
Oc1c(Cl)cc(Cl)c2cccnc12 | 3.0 | 10.1 | x | x | x | 0.228 | x
N#C/C(=C\c1ccccc1[N+](=O)[O-])C(=O)NC1CCCCC1 | -20.1 | 6.0 | -1.1 | 2.8 | -2.1 | -0.17 | x
CCOc1ccc(Oc2ccccc2NC(=O)CSCC(=O)Nc2cc(C)on2)cc1 | x | 3.7 | 1.5 | 6.9 | -2.5 | x | x
COc1ccc(C2CC(c3c(-c4ccccc4)c4cc(Cl)ccc4[nH]c3=O)=NN2S(C)(=O)=O)cc1 (stereo unspecified) | -9.1 | -0.1 | -0.6 | 24.4 | 49.9* | 0.0904 | 139.9*
COc1cc(NC2CCCCC2O)c2nc(-c3ccc(Cl)cc3)ccc2c1 (stereo unspecified) | -9.3 | 25.7 | 26.0 | 47.3 | 31.2* | -2.47 | 15.7
CC(C)C[C@]1(c2ccccc2)ON(c2ccccc2C(F)(F)F)C1=O | x | 4.4 | 2.5 | 49.5 | 1.1 | x | x
Nc1nc(N2CCN(c3ccccn3)CC2)nc2ccccc12 | x | -17.9 | 3.6 | -33.9 | -0.2 | x | x
O=C(Nc1ccc(Cl)c(Cl)c1)Nc1nccs1 | x | 16.8 | 2.2 | 18.6 | 3.0 | -0.483 | x
Nc1nonc1-n1nnc(C(=O)N/N=C/c2ccc(O)cc2)c1COc1ccc(F)cc1 | x | 5.8 | -0.3 | 22.7 | -2.2 | -0.126 | x
O=C(NC1CCOc2ccccc21)c1ccc(Cl)nc1 (stereo unspecified) | x | 0.7 | 1.3 | 11.1 | 1.0 | x | x
Cc1ccc(Cn2c(=O)n(-c3ccccc3)c(=O)c3ccc(C(=O)NCc4ccco4)cc32)cc1 | x | 12.7 | 1.0 | 20.4 | 34.9* | 0.151 | 30.9*
CCOC(=O)c1[nH]c2ccc(OC)cc2c1NC(=S)N1CCN(C(=O)OCC)CC1 | 21.2 | -11.6 | 1.7 | -3.0 | -1.2 | 0.685 | x
COc1ccc2nc(C)cc(SCC(=O)N/N=C/c3cccc4ccccc34)c2c1 | -6.3 | 32.3 | 26.6 | 47.0 | 79.8* | -0.101 | 125.9*
COc1ccc(OCC(=O)OCC(=O)NC2CCCCC2C)cc1 (stereo unspecified) | x | 0.1 | 1.4 | -14.5 | 0.8 | x | x
NS(=O)(=O)c1ccc(NC(=S)NC(=O)c2ccc(-c3ccccc3)cc2)cc1 | -5.1 | -1.3 | 15.5 | 42.8 | 50.4* | 2.77 | 25.0
Clc1ccc(-c2ccc(-c3nn4c(-c5ccco5)nnc4s3)o2)cc1 | x | 3.5 | 3.0 | 10.4 | 90.7* | 0.394 | 8.4
CCOC(=O)CC(=O)CSc1nc(-c2ccc3c(c2)OCO3)cc(C(F)(F)F)c1C#N | -5.2 | -84.8 | -2.1 | -4.1 | 37.6* | -0.62 | 11.2
Clc1nssc1=Nc1ccccc1 | 0.9 | 1.8 | x | x | x | -0.529 | x
CCN(CC)S(=O)(=O)c1ccc(OCC(=O)NC(=O)Cc2ccccc2)c([N+](=O)[O-])c1 | x | -1.1 | -0.2 | 32.9 | -1.4 | x | x
COc1ccc(OC)c(C2CC(c3c(-c4ccccc4)c4cc(Cl)ccc4[nH]c3=O)=NN2S(C)(=O)=O)c1 (stereo unspecified) | -88.8 | -8.4 | 1.7 | 44.1 | 54.5* | 0.315 | 20.5
CCc1ccccc1NC(=O)CN1CCN(C(=O)CCC(=O)N2CCC(c3ccccc3)=N2)CC1 | x | 28.3 | -0.1 | 24.6 | -1.5 | x | x
SMILES | MDM2 E3 inh | B2AR ag | CHOP UPR activ | Mdm2 MdmX PPI | UPR XBP1 act | Dynein transport | UPR XBP1 confirm
Cc1nn(Cc2ccccc2)c(C)c1NC(=O)CSc1nc(C2CC2)nc2c1cnn2-c1ccccc1 | -6.7 | -9.1 | 25.9 | 11.4 | 202.5* | 0.019 | 333.4*
Cc1ccc(-c2nn3c(C)nnc3s2)cc1NC(=O)c1ccc(OC(C)C)cc1 | -13.3 | 6.5 | -0.7 | 17.4 | -4.4 | 0.652 | x
COc1ccc([N+](=O)[O-])cc1NCc1ccccc1C | 4.3 | 0.5 | 1.7 | 17.2 | 0.8 | -0.0593 | x
CCC(=O)N/N=C/c1ccc(OS(=O)(=O)c2ccccc2)cc1 | -0.9 | 0.8 | 0.9 | 13.6 | 0.2 | 0.589 | x
C#CCn1c(=NC(=O)c2ccc(Br)s2)sc2cccc(OC)c21 | -4.9 | -3.5 | 6.2 | -1.8 | 73.4* | -0.628 | 72.9*
O=C1CSC(c2cccs2)N1c1ccccc1 (stereo unspecified) | -15.7 | 0.9 | 0.6 | 4.2 | 2.1 | -0.686 | x
COCCCn1c(=NC(=O)c2ccccc2)c(C#N)cc2c(=O)n3cccc(C)c3nc21 | -21.6 | 7.6 | 3.5 | 24.1 | 42.9* | -0.25 | -1.6
O=C(NCCCCCCNC(=O)OCc1ccccc1)OCc1ccccc1 | x | -4.9 | x | x | x | x | x
O=C(NCc1cccs1)c1ccc(N2CCCCC2)nc1 | -15.7 | -5.4 | 3.6 | -31.4 | 30.0 | 1.59 | 20.7
CC(CN1CCCCC1)OC(=O)c1ccc(Cl)cc1 (stereo unspecified) | -11.1 | 0.1 | -0.6 | -16.8 | 34.8* | 0.0545 | 0.5
Cc1ccc(NC(=O)c2c(C)nc3sc(C(=O)NC4CCCC4)c(N)c3c2-c2ccco2)c(C)c1 | 5.7 | -23.7 | 26.1 | 34.8 | 62.7* | 1.8 | 104.8*
CC(=O)c1c(C)n(-c2ccc(Br)cc2)c2ccc(O)cc12 | x | -0.6 | -0.7 | 41.8 | -2.5 | x | x
Cc1ccc(-c2nnn(CC(=O)N(Cc3cccs3)C(C(=O)NC3CCCCC3)c3ccco3)n2)o1 (stereo unspecified) | -14.4 | 5.3 | 0.8 | 34.7 | 47.8* | 0.605 | 38.5*
C=CCn1c(=O)c2ccc(C(=O)NCc3ccccc3)cc2n(Cc2ccc(C)cc2)c1=O | x | -3.5 | 1.1 | 17.6 | 43.8* | 2.51 | 18.3
CCN(C(=O)c1cc2c(C)nc3ccccc3c2o1)c1cc(Cl)ccc1OC | x | -8.7 | 0.7 | 13.4 | 0.7 | 0.14 | x
COc1cccc(OC)c1OCCCN1CCC(Cc2ccccc2)CC1 | x | -4.2 | -1.0 | 16.4 | -2.6 | x | x
